Tests used:
Type in all cases: functional
KM12 [1] = experiment: Growth inhibition of human KM12 cells incubated for 48 hrs by sulforhodamine B assay
Procedure, shortened: (§1)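 NCI60 panel at the NCI Developmental Therapeutics Program. Only compounds active in the 10 µM screen went to dose-response testing. GI50, the concentration giving 50% of maximal inhibition of proliferation, and TGI, the concentration giving total growth inhibition, were derived from the dose-response curves.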

OVCAR-8 = experiment: Growth inhibition of human OVCAR-8 cells assessed as cell growth at 100 uM incubated for 48 hrs by sulforhodamine B assay relative to control; settings: read-out: Activity
RXF 393 = experiment: Growth inhibition of human RXF 393 cells incubated for 48 hrs by sulforhodamine B assay
Procedure, shortened: (§2)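 NCI DTP 60-line human tumour panel. Dose-response curves were run only for ligands active in the initial 10 µM screen. GI50 (concentration giving 50% of maximal inhibition of proliferation) and TGI (concentration giving total growth inhibition) were derived from these curves.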

Hs-578T = experiment: Growth inhibition of human Hs-578T cells assessed as cell growth at 100 uM incubated for 48 hrs by sulforhodamine B assay relative to control; settings: read-out: Activity
HT-29 [2] = experiment: Growth inhibition of human HT-29 cells incubated for 48 hrs by sulforhodamine B assay; procedure, shortened: as §1
K562 = experiment: Growth inhibition of human K562 cells assessed as cell growth at 100 uM incubated for 48 hrs by sulforhodamine B assay relative to control; settings: read-out: Activity
HCT-15 = experiment: Growth inhibition of human HCT-15 cells assessed as cell growth at 1 uM incubated for 48 hrs by sulforhodamine B assay relative to control; settings: read-out: Activity
CCRF-CEM [3] = experiment: Growth inhibition of human CCRF-CEM cells assessed as cell growth at 1 uM incubated for 48 hrs by sulforhodamine B assay relative to control; settings: read-out: Activity
Procedure, shortened: (§3)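 NCI Developmental Therapeutics Program NCI60 panel. Compounds that were active in the 10 µM one-dose screen went on to dose–response testing. Growth at each concentration is expressed relative to untreated control (100%). GI50 (concentration giving 50% of maximal inhibition of proliferation) and TGI (concentration giving total growth inhibition) were derived from the curves.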

SNB-19 = experiment: Growth inhibition of human SNB-19 cells assessed as cell growth at 0.1 uM incubated for 48 hrs by sulforhodamine B assay relative to control; settings: read-out: Activity
SNB-75 [4] = experiment: Growth inhibition of human SNB-75 cells incubated for 48 hrs by sulforhodamine B assay; procedure, shortened: as §2
HOP-62 = experiment: Growth inhibition of human HOP-62 cells assessed as cell growth at 0.1 uM incubated for 48 hrs by sulforhodamine B assay relative to control; settings: read-out: Activity
SNB-75 [5] = experiment: Growth inhibition of human SNB-75 cells assessed as cell growth at 0.01 uM incubated for 48 hrs by sulforhodamine B assay relative to control; settings: read-out: Activity
A498 = experiment: Growth inhibition of human A498 cells assessed as cell growth at 100 uM incubated for 48 hrs by sulforhodamine B assay relative to control; settings: read-out: Activity; procedure, shortened: as §3
SNB-75 [6] = experiment: Growth inhibition of human SNB-75 cells assessed as cell growth at 100 uM incubated for 48 hrs by sulforhodamine B assay relative to control; settings: read-out: Activity
SK-MEL-5 = experiment: Growth inhibition of human SK-MEL-5 cells assessed as cell growth at 0.1 uM incubated for 48 hrs by sulforhodamine B assay relative to control; settings: read-out: Activity
NCI-H460 = experiment: Growth inhibition of human NCI-H460 cells incubated for 48 hrs by sulforhodamine B assay; procedure, shortened: as §1
KM12 [7] = experiment: Growth inhibition of human KM12 cells assessed as cell growth at 100 uM incubated for 48 hrs by sulforhodamine B assay relative to control; settings: read-out: Activity
SK-MEL-2 = experiment: Growth inhibition of human SK-MEL-2 cells assessed as cell growth at 1 uM incubated for 48 hrs by sulforhodamine B assay relative to control; settings: read-out: Activity
NCI-H522 = experiment: Growth inhibition of human NCI-H522 cells incubated for 48 hrs by sulforhodamine B assay; procedure, shortened: as §1
HOP-92 = experiment: Growth inhibition of human HOP-92 cells incubated for 48 hrs by sulforhodamine B assay; procedure, shortened: as §1
UO-31 = experiment: Growth inhibition of human UO-31 cells assessed as cell growth at 1 uM incubated for 48 hrs by sulforhodamine B assay relative to control; settings: read-out: Activity
ACHN = experiment: Growth inhibition of human ACHN cells assessed as cell growth at 1 uM incubated for 48 hrs by sulforhodamine B assay relative to control; settings: read-out: Activity
DU-145 = experiment: Growth inhibition of human DU-145 cells assessed as cell growth at 100 uM incubated for 48 hrs by sulforhodamine B assay relative to control; settings: read-out: Activity; procedure, shortened: as §3
COLO 205 = experiment: Growth inhibition of human COLO 205 cells incubated for 48 hrs by sulforhodamine B assay; procedure, shortened: as §3
NCI-H226 [8] = experiment: Growth inhibition of human NCI-H226 cells assessed as cell growth at 0.01 uM incubated for 48 hrs by sulforhodamine B assay relative to control; settings: read-out: Activity
SNB-75 [9] = experiment: Growth inhibition of human SNB-75 cells assessed as cell growth at 1 uM incubated for 48 hrs by sulforhodamine B assay relative to control; settings: read-out: Activity
OVCAR-5 = experiment: Growth inhibition of human OVCAR-5 cells assessed as cell growth at 100 uM incubated for 48 hrs by sulforhodamine B assay relative to control; settings: read-out: Activity
CCRF-CEM [10] = experiment: Growth inhibition of human CCRF-CEM cells assessed as cell growth at 100 uM incubated for 48 hrs by sulforhodamine B assay relative to control; settings: read-out: Activity; procedure, shortened: as §3
HT-29 [11] = experiment: Growth inhibition of human HT-29 cells assessed as cell growth at 0.01 uM incubated for 48 hrs by sulforhodamine B assay relative to control; settings: read-out: Activity
NCI-H226 [12] = experiment: Growth inhibition of human NCI-H226 cells assessed as cell growth at 0.1 uM incubated for 48 hrs by sulforhodamine B assay relative to control; settings: read-out: Activity
SR = experiment: Growth inhibition of human SR cells assessed as cell growth at 0.1 uM incubated for 48 hrs by sulforhodamine B assay relative to control; settings: read-out: Activity
MDA-MB-231 = experiment: Growth inhibition of human MDA-MB-231 cells incubated for 48 hrs by sulforhodamine B assay; procedure, shortened: as §1
[13] = read-out: LC50 (the source's name)

Question: How did the GI50 (KM12 [1]) turn out when CCc1ccccc1NC(=O)c1sc2nc3c(cc2c1N)C(=O)CCC3 was run?
Answer: 0.402 µM

Question: What about the LC50 (KM12 [1]) of the same compound?
Answer: > 100 µM

Question: What about the TGI (KM12 [1]) of the same compound?
Answer: > 100 µM

Question: What about the growth at 100 µM (OVCAR-8) of the same compound?
Answer: 10%

Question: And the GI50 (RXF 393)?
Answer: 0.163 µM

Question: And the TGI (RXF 393)?
Answer: 0.777 µM

Question: And the CC50 (RXF 393; [13])?
Answer: > 100 µM

Question: What about the growth at 100 µM (Hs-578T) of the same compound?
Answer: 15%

Question: And the GI50 (HT-29 [2])?
Answer: 0.372 µM

Question: What about the LC50 (HT-29 [2]) of the same compound?
Answer: > 100 µM

Question: What about the TGI (HT-29 [2]) of the same compound?
Answer: 29.5 µM

Question: And the growth at 100 µM (K562)?
Answer: 13%

Question: What about the growth at 1 µM (HCT-15) of the same compound?
Answer: 30%

Question: What about the growth at 1 µM (CCRF-CEM [3]) of the same compound?
Answer: 8%

Question: And the growth at 0.1 µM (SNB-19)?
Answer: 88%

Question: What about the GI50 (SNB-75 [4]) of the same compound?
Answer: 0.193 µM

Question: What about the LC50 (SNB-75 [4]) of the same compound?
Answer: > 100 µM

Question: And the TGI (SNB-75 [4])?
Answer: 55.1 µM

Question: What about the growth at 0.1 µM (HOP-62) of the same compound?
Answer: 82%

Question: And the growth at 0.01 µM (SNB-75 [5])?
Answer: 73%

Question: What about the growth at 100 µM (A498) of the same compound?
Answer: -10%

Question: What about the growth at 100 µM (SNB-75 [6]) of the same compound?
Answer: -19%

Question: What about the growth at 0.1 µM (SK-MEL-5) of the same compound?
Answer: 82%

Question: And the GI50 (NCI-H460)?
Answer: 0.345 µM

Question: And the LC50 (NCI-H460)?
Answer: > 100 µM

Question: What about the TGI (NCI-H460) of the same compound?
Answer: > 100 µM

Question: And the growth at 100 µM (KM12 [7])?
Answer: 13%

Question: And the growth at 1 µM (SK-MEL-2)?
Answer: 31%

Question: What about the GI50 (NCI-H522) of the same compound?
Answer: 0.502 µM

Question: What about the LC50 (NCI-H522) of the same compound?
Answer: > 100 µM

Question: What about the TGI (NCI-H522) of the same compound?
Answer: > 100 µM

Question: And the LC50 (concentration killing 50% of the starting cells) (HOP-92)?
Answer: > 100 µM

Question: And the TGI (HOP-92)?
Answer: ≥ 100 µM

Question: And the growth at 1 µM (UO-31)?
Answer: 50%

Question: What about the growth at 1 µM (ACHN) of the same compound?
Answer: 43%

Question: And the growth at 100 µM (DU-145)?
Answer: 2%

Question: And the GI50 (COLO 205)?
Answer: 0.252 µM

Question: And the LC50 (concentration killing 50% of cells) (COLO 205)?
Answer: > 100 µM

Question: And the TGI (COLO 205)?
Answer: 19.8 µM

Question: What about the growth at 0.01 µM (NCI-H226 [8]) of the same compound?
Answer: 89%

Question: And the growth at 1 µM (SNB-75 [9])?
Answer: -8%

Question: What about the growth at 100 µM (OVCAR-5) of the same compound?
Answer: 7%

Question: And the growth at 100 µM (CCRF-CEM [10])?
Answer: 8%

Question: And the growth at 0.01 µM (HT-29 [11])?
Answer: 95%

Question: And the growth at 0.1 µM (NCI-H226 [12])?
Answer: 86%

Question: And the growth at 0.1 µM (SR)?
Answer: 96%

Question: What about the GI50 (MDA-MB-231) of the same compound?
Answer: 1.25 µM

Question: And the TGI (MDA-MB-231)?
Answer: > 100 µM

Question: What about the CC50 (MDA-MB-231; [13]) of the same compound?
Answer: > 100 µM

Reference: ChEMBL document CHEMBL4715736, “Identification of anticancer agents based on the thieno[2,3-b]pyridine and 1H-pyrazole molecular scaffolds” (2016)
